Only some compounds are listed: those with a hit (about 4.9% of all), similar ones and a draw of the others.
NPY-Y1 PAM-ag: human NPY-Y1 potentiation or agonism, primary screen. AID 1304. activation, % at 3.6 µM. P25929. NPY-Y1 expressing cells, potentiator/agonist activation. hit rate 0.37% among 220,000; in the data active = activation above about 33%, passing the limit was not always enough;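 note: cells stimulated with NPY at EC10 then isoproterenol at EC100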
Target sequence (P25929 whole entry, looked up): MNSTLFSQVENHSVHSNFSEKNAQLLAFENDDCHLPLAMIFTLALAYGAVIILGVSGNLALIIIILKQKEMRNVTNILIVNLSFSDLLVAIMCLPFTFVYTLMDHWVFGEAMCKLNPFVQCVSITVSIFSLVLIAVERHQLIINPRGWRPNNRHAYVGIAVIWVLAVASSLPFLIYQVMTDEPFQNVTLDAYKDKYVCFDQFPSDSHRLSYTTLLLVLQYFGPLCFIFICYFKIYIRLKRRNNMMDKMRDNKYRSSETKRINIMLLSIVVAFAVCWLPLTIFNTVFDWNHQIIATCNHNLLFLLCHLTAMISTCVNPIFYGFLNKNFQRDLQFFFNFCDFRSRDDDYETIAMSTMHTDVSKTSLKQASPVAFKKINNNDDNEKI
NPY-Y1 antag: NPY-Y1 (human) receptor antagonism. P25929. HEK293-CNG Y1 cells, membrane potential fluorescence; NPY at EC95, then isoproterenol. inhibition, % at 3.6 µM. hit rate 1% among 200,000. AID 1040;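 active = inhibition above the campaign mean inhibition of all tested compounds plus 3 SD, cut at about 20% in these data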
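System: HEK293 cells with Y1 receptor plus CNG channel / Probe or stimulus: NPY 25 nM then isoproterenol 1 µM plus Ro 20-1724 25 µM / Compound: one concentration, 3.6 µM, in 0.4% DMSO / Schedule: compound incubation 1 h at room temperature, readout 45 min post-stimulation / Measured by: membrane potential fluorescence / Read-out: % inhibition of NPY effect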
RAM network inh: inhibitors of the yeast RAM network | S. cerevisiae dse1pr::URA3 reporter, 5-FOA growth OD615, 2 d; analog-sensitive cbk1-as2 kinase mutant strain | inhibition, % at 50 µM | hit rate 1.8% among 190,000;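 active = inhibition above a set limit, 3 SD over mean compound inhibition, cut at about 8.4% in these data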;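 note: inhibition rescues growth on 5-FOA so higher OD means more RAM inhibition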
NPY Y2 blocker: blocks the human neuropeptide Y Y2 receptor | P49146 | NPY-Y2 expressing cells, antagonist mode | inhibition, % at 2.7 µM | hit rate 0.99% among 140,000 | AID 793; in the data active = inhibition above about 17%
Target sequence (P49146 whole entry, looked up): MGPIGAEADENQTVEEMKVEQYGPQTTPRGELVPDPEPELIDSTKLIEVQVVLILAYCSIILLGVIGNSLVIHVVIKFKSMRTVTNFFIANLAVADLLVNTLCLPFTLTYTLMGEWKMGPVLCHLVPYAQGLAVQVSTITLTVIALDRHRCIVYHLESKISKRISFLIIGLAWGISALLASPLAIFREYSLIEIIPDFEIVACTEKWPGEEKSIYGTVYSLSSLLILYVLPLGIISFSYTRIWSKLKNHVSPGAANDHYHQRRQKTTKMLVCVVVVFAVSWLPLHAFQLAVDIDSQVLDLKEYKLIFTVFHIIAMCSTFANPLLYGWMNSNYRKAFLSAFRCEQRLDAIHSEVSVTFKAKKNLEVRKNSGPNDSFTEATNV
WT yeast gro inh: growth inhibition of WT yeast, mitochondrial fusion screen. mitochondrial fusion phenotypic screen, WT strain. inhibition, % at 10 µM. hit rate 2.1% among 190,000; in the data active = inhibition above about 58%; tested in S. cerevisiae
NPY-Y2 PAM-ag: potentiates or activates human NPY-Y2 receptor. hit rate 0.45% among 220,000. activation, % at 3.6 µM. AID 1359. P49146. cells expressing NPY-Y2, potentiator/agonist read-out; in the data active = activation above about 27%;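 note: cells stimulated with NPY near EC25 plus isoproterenol at EC100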
NPY-Y1 pot conf: human NPY-Y1 potentiation or agonism, confirmation; shares compounds with NPY-Y1 PAM-ag; cell-based NPY-Y1 potentiator/agonist assay; activation, % at 3.6 µM; hit rate 20% among 280; AID 1546; in the data active = activation above about 45%;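 note: cells challenged with NPY at its EC10 plus isoproterenol stimulus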
NPY-Y2 counter: NPY-Y2 potentiation or agonism as NPY-Y1 counter-screen; shares compounds with NPY-Y1 PAM-ag; HEK293-CNG cells, membrane-potential fluorescence (FLIPR), 1536-well; activation, % at 3.6 µM; hit rate 20% among 280; in the data active = activation above about 33%
NPY-Y1 agonist: human NPY-Y1 agonism as potentiator counter-screen; AID 1697; shares compounds with NPY-Y1 PAM-ag; hit rate 50% among 280; HEK293 Y1-CNGC, membrane potential fluorescence, agonist mode; activation, % at 3.6 µM;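 active = percent activation above the mean of DMSO-only control wells plus 3 SD of those wells, cut at about 18% in these data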;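 note: cells challenged with isoproterenol plus Ro 20-1724 with no NPY in test wells; Y1 agonism lowers isoproterenol-driven cAMP and reduces probe fluorescence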
NPY-Y2 ag: human NPY-Y2 agonism as NPY-Y1 counter-screen; shares compounds with NPY-Y1 PAM-ag; HEK293 Y2-CNGC, membrane potential fluorescence, agonist mode; activation, % at 3.6 µM; hit rate 67% among 280; AID 1698;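 active = activation above the solvent-only control wells' mean plus 3 SD, cut at about 11% in these data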;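 note: agonism lowers cAMP so well fluorescence drops in active wells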
CNGC counter: CNG channel inhibition, counter-screen for NPY-Y1 potentiators. shares compounds with NPY-Y1 PAM-ag. HEK293-CNG parental, isoproterenol cAMP, membrane potential fluorescence. inhibition, % at 3.6 µM. hit rate 42% among 280. AID 1704;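 active = inhibition above the mean of stimulated solvent-only control wells plus 3 SD, cut at about 22% in these data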
Each line names hits and unclear results; the compound was inactive in the other large screens (follow-up assays come after a bar, where shown).

Cc1cc(C)n(Cc2ccc(C(=O)Nc3cccc(Br)c3)o2)n1	none
CCOc1ccccc1NC(=O)C1C2C=CC(O2)C1C(=O)O (configuration not stated)	NPY-Y1 PAM-ag 57.4 | NPY-Y1 pot conf inactive | NPY-Y2 counter inactive | NPY-Y1 agonist inactive | NPY-Y2 ag inactive | CNGC counter inactive
COc1ccc(C2CC(c3ccccc3)=NN2S(=O)(=O)c2ccccc2)cc1 (configuration not stated)	none (no result: NPY-Y1 antag, RAM network inh, NPY Y2 blocker, WT yeast gro inh)
CC(=O)Nc1ccc(NC(=O)c2ccc(C)c(S(=O)(=O)Nc3cccc(C)c3)c2)cc1	none (no result: NPY Y2 blocker)
Cc1ccccc1NCC(=O)N/N=C/c1c[nH]c2ccccc12	NPY-Y1 PAM-ag 46.2 (no result: NPY Y2 blocker) | NPY-Y1 pot conf inactive | NPY-Y2 counter inactive | NPY-Y1 agonist 26.5 | NPY-Y2 ag 17.8 | CNGC counter 28.8
CCOc1cc(/C=C2/C(=O)ON=C2C)ccc1OCc1ccccc1F	none
O=C(Nc1cccc(F)c1)c1ccc(-c2ccccc2C(F)(F)F)o1	none
CC1=C(C)/C(=N\OS(=O)(=O)c2ccccc2)C=CC1=O	NPY-Y1 PAM-ag 69.7, WT yeast gro inh 79.9 | NPY-Y1 pot conf inactive | NPY-Y2 counter inactive | NPY-Y1 agonist inactive | NPY-Y2 ag 12.8 | CNGC counter inactive
Cc1cc(C)cc(OCC(O)CN2CCN(Cc3ccc4c(c3)OCO4)CC2)c1 (configuration not stated)	NPY-Y1 PAM-ag 50.0 (no result: NPY Y2 blocker) | NPY-Y1 pot conf inactive | NPY-Y2 counter inactive | NPY-Y1 agonist inactive | NPY-Y2 ag inactive | CNGC counter inactive
O=C(Nc1ccc(C(O)(C(F)(F)F)C(F)(F)F)cc1)c1ccc(Cl)c([N+](=O)[O-])c1	NPY-Y1 PAM-ag 46.1, WT yeast gro inh 73.8 | NPY-Y1 pot conf 50.4 | NPY-Y2 counter 49.6 | NPY-Y1 agonist 41.4 | NPY-Y2 ag 39.9 | CNGC counter 51.4
CCN1CCN(CCCNC(=O)c2ccc(/C=C3/Sc4ccccc4N(Cc4ccccc4F)C3=O)cc2)CC1	none (no result: NPY Y2 blocker)
COc1ccc(-c2cc(C(=O)N/N=C/c3ccc4c(c3)OCO4)c3ccccc3n2)c(OC)c1	none
CCOc1ccc(N2C(=O)C(CC(=O)Nc3ccc(F)cc3)N(Cc3ccccn3)C2=S)cc1 (configuration not stated)	NPY-Y1 PAM-ag 42.1 (no result: NPY Y2 blocker) | NPY-Y1 pot conf 46.8 | NPY-Y2 counter inactive | NPY-Y1 agonist 35.1 | NPY-Y2 ag 46.5 | CNGC counter 41.0
COc1ccc(CNS(=O)(=O)c2ccc(OC)cc2)cc1	none
CC(C)N=C1NN=C(c2ccc(Cl)c(Cl)c2)CS1	NPY-Y1 PAM-ag 49.1 (no result: NPY Y2 blocker) | NPY-Y1 pot conf inactive | NPY-Y2 counter inactive | NPY-Y1 agonist inactive | NPY-Y2 ag inactive | CNGC counter inactive
N#Cc1ccc(NC(=O)Nc2cccc(C#N)c2)cc1	none (no result: NPY-Y1 antag, RAM network inh, NPY Y2 blocker, WT yeast gro inh)
CC/C(=C(\c1ccc(O)cc1)c1ccc(OCCN(C)C)cc1)c1ccccc1	none (no result: RAM network inh, NPY Y2 blocker)
COc1ccc(N(C)S(=O)(=O)c2cccc(C(=O)Nc3nnc(C4CC4)s3)c2)cc1	NPY-Y1 PAM-ag 37.7 (no result: NPY Y2 blocker) | NPY-Y1 pot conf inactive | NPY-Y2 counter inactive | NPY-Y1 agonist 41.1 | NPY-Y2 ag 20.2 | CNGC counter 40.2
Nc1ccc2oc(-c3ccccc3Cl)cc(=O)c2c1O	none
CN(C)CCCNc1cc(C(C)(C)C)nc2c(-c3ccccc3)cnn12	NPY-Y1 PAM-ag 55.0 (no result: NPY-Y1 antag, RAM network inh, NPY Y2 blocker, WT yeast gro inh) | NPY-Y1 pot conf inactive | NPY-Y2 counter 34.5 | NPY-Y1 agonist 25.0 | NPY-Y2 ag 19.7 | CNGC counter 34.7
Cc1cccc(Nc2c(-c3ccc(O)cc3)nc3ncccn23)c1	NPY-Y1 PAM-ag 39.8 (no result: NPY Y2 blocker) | NPY-Y1 pot conf inactive | NPY-Y2 counter inactive | NPY-Y1 agonist inactive | NPY-Y2 ag 30.9 | CNGC counter 22.8
CN(C)S(=O)(=O)c1ccc(S(=O)(=O)N(Cc2ccco2)Cc2ccccc2Cl)cc1	NPY-Y1 PAM-ag 38.3 | NPY-Y1 pot conf inactive | NPY-Y2 counter inactive | NPY-Y1 agonist inactive | NPY-Y2 ag inactive | CNGC counter inactive
CCOC(=O)COc1ccc2c3c(c(=O)oc2c1C)CCC3	none
NC(=NC(=O)c1ccc(Cl)cc1)N1N=CCC1c1ccccc1 (configuration not stated)	none (no result: NPY Y2 blocker)
Cc1cc(-c2ccccc2)nc(SC(C(=O)O)c2ccccc2)n1 (configuration not stated)	none (no result: NPY Y2 blocker)
O=C(Nc1ccc(OC(F)F)c(Cl)c1)c1ccccn1	NPY-Y1 PAM-ag 39.4 (no result: NPY Y2 blocker) | NPY-Y1 pot conf inactive | NPY-Y2 counter inactive | NPY-Y1 agonist inactive | NPY-Y2 ag inactive | CNGC counter inactive
O=C(Nc1ccccc1)C1CC=CCC1C(=O)OCC1CCCO1 (configuration not stated)	NPY-Y1 PAM-ag 54.6 | NPY-Y1 pot conf inactive | NPY-Y2 counter inactive | NPY-Y1 agonist inactive | NPY-Y2 ag inactive | CNGC counter inactive
Cc1cc(NC(=O)C(C)C)n(-c2nc3ccccc3s2)n1	none (no result: NPY Y2 blocker)
COc1ccc(OC)c2sc(NC(=O)c3ccc(S(=O)(=O)N(C)C)cc3)nc12	NPY-Y1 PAM-ag 34.2 | NPY-Y1 pot conf inactive | NPY-Y2 counter inactive | NPY-Y1 agonist inactive | NPY-Y2 ag 17.9 | CNGC counter inactive
O=C(CSc1nnc(-c2ccccn2)n1Cc1ccco1)c1ccc(Cl)cc1	none
O=C(COC(=O)CC1c2ccccc2CCN1S(=O)(=O)c1ccccc1)Nc1ccccc1 (configuration not stated)	none
CCN(CC(=O)N1CCN(c2ccccc2)CC1)S(=O)(=O)c1ccc(C)cc1	none
CCN1C(=O)/C(=C/C=C2\N(CC)c3cc(S(=O)(=O)N(C)C)ccc3N2c2ccccc2)SC1=S	NPY-Y1 PAM-ag 50.4 (no result: NPY-Y1 antag, RAM network inh, NPY Y2 blocker, WT yeast gro inh) | NPY-Y1 pot conf 56.8 | NPY-Y2 counter 51.7 | NPY-Y1 agonist 50.9 | NPY-Y2 ag 62.5 | CNGC counter 39.2
CC1CC(C)CN(CCCNC(=O)c2cc3c(=O)[nH]c4ccccc4c3n2C)C1 (configuration not stated)	NPY-Y1 PAM-ag 41.1 (no result: NPY Y2 blocker) | NPY-Y1 pot conf inactive | NPY-Y2 counter inactive | NPY-Y1 agonist 25.8 | NPY-Y2 ag 19.5 | CNGC counter inactive
CCOc1ccccc1CNC(=O)c1cc2oc3ccccc3c2n1CC	none

Screens deposited in PubChem by several laboratories.
